# Measured values reported in ChEMBL document CHEMBL1153093, “Synthesis and structure-activity relationships of cassiarin A as potential antimalarials with vasorelaxant activity” (Bioorg Med Chem, 2009).
# Active and inactive are the calls of the source. No cut-off for these calls is given here.
# Key:
# MCF7 = test: Cytotoxicity against human MCF7 cells after 48 hrs by MTT assay; type: cell-based; settings: MCF7, 48 h
# How it was run: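 MCF7 human breast adenocarcinoma cells seeded at 5 × 10³ cells/well and preincubated 24 h at 37 °C, 5% CO₂. Compounds were added at various concentrations for 48 h at 37 °C. MTT solution (5 mg/mL stock) was added for 2 h, and formazan was dissolved in 10% SDS–0.01 N HCl. OD was read at 550/700 nm in triplicate wells, and IC₅₀ was taken from % living cells vs control.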
# Aorta [1] = test: Vasorelaxant activity in Wistar rat endothelium-intact thoracic aortic rings assessed as inhibition of phenylephrine-induced tissue contraction at 30 uM; type: functional, tissue-based
# How it was run: (§1)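 Thoracic aorta rings, 3 mm, in Krebs–Henseleit solution (95% O₂/5% CO₂, 37 °C), equilibrated 60 min at 1.0 g resting tension. Rings were contracted with 3 × 10⁻⁷ M phenylephrine. Endothelium was accepted if 10⁻⁵ M acetylcholine gave 80% relaxation. At the contraction plateau, samples were added at 1 × 10⁻⁶–3 × 10⁻⁵ M. Tension was recorded isometrically; data are mean ± SEM with ANOVA/Bonferroni.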
# Plasmodium falciparum = test: Antimalarial activity against chloroquine-sensitive Plasmodium falciparum 3D7 by giemsa stain
# [2] = Selectivity index, ratio of IC50 for human MCF7 to IC50 for chloroquine-sensitive Plasmodium falciparum 3D7
# [3] = Vasorelaxant activity in Wistar rat endothelium-intact thoracic aortic rings assessed as inhibition of phenylephrine-induced tissue contraction in presence of NO synthase-inhibitor L-NMMA; type: functional; settings: Thoracic aorta
# Aorta [4] = test: Vasorelaxant activity in Wistar rat endothelium-intact thoracic aortic rings assessed as inhibition of phenylephrine-induced tissue contraction; type: functional, tissue-based; how it was run: as §1
# Aorta [5] = test: Vasorelaxant activity in Wistar rat endothelium-removed thoracic aortic rings assessed as inhibition of phenylephrine-induced tissue contraction; type: functional, tissue-based
# How it was run: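 Isolated thoracic aorta rings, 3 mm, in oxygenated Krebs–Henseleit solution at 37 °C, equilibrated 60 min under 1.0 g tension. Rings were precontracted with 3 × 10⁻⁷ M phenylephrine, and at the plateau samples were added at 1 × 10⁻⁶–3 × 10⁻⁵ M. Relaxation was recorded by force transducer; data are mean ± SEM.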
SMILES,IC50 (MCF7) [µM],Activity (Aorta [1]),IC50 (Plasmodium falciparum) [µM],Ratio IC50 [2],Activity [3],Activity (Aorta [4]),Activity (Aorta [5])
CCCCn1c(C)cc2cc(=O)cc3oc(C)cc1c23,> 100,inactive,4.2,> 23,–,–,–
CC(=O)Oc1cc2c3c(nc(C)cc3c1)C=C(C)O2 [ACETYLCASSIARIN A],> 100,–,1.2,> 83,–,–,–
CC1=Cc2nc(C)cc3cc(OC(=O)c4ccccc4)cc(c23)O1 [BENZOYLCASSIARIN A],> 100,–,1.2,> 83,–,–,–
CNC(=N)NCCC[C@H](N)C(=O)O,–,–,–,–,inactive,–,–
CCCC(=O)Oc1cc2c3c(nc(C)cc3c1)C=C(C)O2 [BUTYROYLCASSIARIN A],> 100,Active,4.1,> 24,–,–,–
CCCCOc1cc2c3c(nc(C)cc3c1)C=C(C)O2 [CASSIARIN A BUTYL ETHER],76.7,–,3,> 26,–,–,–
COc1cc2c3c(nc(C)cc3c1)C=C(C)O2 [CASSIARIN A METHYL ETHER],87.8,Active,3.6,> 24,–,Dose-dependent effect,inactive
COC(=O)CCCn1c(C)cc2cc(=O)cc3oc(C)cc1c23 [CASSIARIN B],> 100,inactive,22,> 4.5,–,–,–
CC1=Cc2nc(C)cc3cc(OS(=O)(=O)C(F)(F)F)cc(c23)O1,> 100,–,0.41,> 244,–,–,–
Cc1cc2c3c(cc(C)n2C)cc(=O)cc3o1,> 100,inactive,23.3,> 4.2,–,–,–
Cc1cc2c3c(cc(C)n2-c2ccccc2)cc(=O)cc3o1,> 100,inactive,0.09,> 1110,–,–,–
CCN(CC)CCCC(C)Nc1ccnc2cc(Cl)ccc12 (configuration not stated) [CHLOROQUINE],36.1,–,–,–,–,–,–
CC1=Cc2nc(C)cc3cc(O)cc(c23)O1 [CASSIARIN A],> 100,Active,0.023,> 4350,–,Dose-dependent effect,inactive
CC1=Cc2nc(C)cc3cccc(c23)O1 [7-DEHYDROXYCASSIARIN A],> 100,–,5.4,> 18,–,–,–
CC1=Cc2nc(C)cc3cc(OCc4ccccc4)cc(c23)O1 [CASSIARIN A BENZYL ETHER],72.2,–,14.9,4.8,–,–,–
